This is an account of results in ChEMBL document CHEMBL1649486, “Comparative efficacies of telavancin and vancomycin in preventing device-associated colonization and infection by Staphylococcus aureus in rabbits” (2009).

In general, MBC refers to the smallest concentration meeting the test's criterion for killing. One may read the MIC as the lowest concentration found to suppress growth.

Common to all, as to format: functional
The subject of experiment [1] is Staphylococcus aureus. As to the kind of experiment: Antimicrobial activity against Staphylococcus aureus P1 by macrodilution method. Summed up:
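MIC and minimal bactericidal concentration determined in triplicate by standard broth macrodilution against MSSA clinical isolate P1.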

Experiment [2] relates to Staphylococcus aureus. As to the kind of experiment: Antimicrobial activity against Staphylococcus aureus P1 infected in New Zealand rabbit assessed as decrease in catheter related infection rate at 30 mg/kg, iv (reference value: 100%). Also noted: scale not given: the % may be the effect or the level left. Summed up:
(§1)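 Female specific-pathogen-free New Zealand White rabbits, 4-7 months old, 3-4 kg, nine per group. Each got a single iv dose over ~2 min under anesthesia, with D5W as control. Six subcutaneous catheter segments per rabbit were surface-inoculated with 10^5 CFU MSSA P1. Infection = inoculated strain grown from both the device sonication culture and a swab of adjacent soft-tissue collection or wound discharge; rate = infected/total devices.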

Experiment [3] deals with Staphylococcus aureus. As to the kind of experiment: Antimicrobial activity against Staphylococcus aureus P1 infected in New Zealand rabbit assessed as decrease in catheter related infection rate at 15 mg/kg, iv (reference value: 100%). Also noted: scale not given: the % may be the effect or the level left. Summed up: as §1
Experiment [4] has as its system Staphylococcus aureus. As to the kind of experiment: Antimicrobial activity against Staphylococcus aureus P1 infected in New Zealand rabbit assessed as decrease in catheter bacterial colonization rate at 45 mg/kg, iv (reference value: 100%). Also noted: scale not given: the % may be the effect or the level left. Summed up: (§2)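 Female specific-pathogen-free New Zealand White rabbits, 4-7 months old, 3-4 kg, nine per group. Each got a single iv dose over ~2 min under anesthesia, with D5W as control. Six 2-cm polyurethane catheter segments were implanted subcutaneously in the back, and each surface was inoculated with 10^5 CFU MSSA P1 in Trypticase soy broth. Explants were sonicated in 2 ml saline and the sonicate cultured (detection limit 10 CFU). Colonization = inoculated strain grown from sonicate; rate = colonized/total devices.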

For experiment [5], the system named is Staphylococcus aureus. In words: Antimicrobial activity against Staphylococcus aureus P1 infected in New Zealand rabbit assessed as decrease in catheter bacterial colonization rate at 30 mg/kg, iv (reference value: 100%). Also noted: scale not given: the % may be the effect or the level left. The method, boiled down:
as §2

Experiment [6] concerns Staphylococcus aureus. As to the kind of experiment: Antimicrobial activity against Staphylococcus aureus P1 infected in New Zealand rabbit assessed as decrease in catheter bacterial colonization rate at 15 mg/kg, iv (reference value: 100%). Also noted: scale not given: the % may be the effect or the level left. The method, boiled down: as §2
In experiment [7] the test system is Staphylococcus aureus. In words: Antimicrobial activity against Staphylococcus aureus P1 infected in New Zealand rabbit assessed as decrease in catheter related infection rate at 45 mg/kg, iv (reference value: 100%). Details: scale not given: the % may be the effect or the level left. Summed up:
as §1

Values after ≈ are worked out from the molar mass of the structure shown.

In the experiment with Staphylococcus aureus [1], `CN[C@H](CC(C)C)C(=O)N[C@H]1C(=O)N[C@@H](CC(N)=O)C(=O)N[C@H]2C(=O)N[C@H]3C(=O)N[C@H](C(=O)N[C@H](C(=O)O)c4cc(O)cc(O)c4-c4cc3ccc4O)[C@H](O)c3ccc(c(Cl)c3)Oc3cc2cc(c3O[C@@H]2O[C@H](CO)[C@@H](O)[C@H](O)[C@H]2O[C@H]2C[C@](C)(N)[C@H](O)[C@H](C)O2)Oc2ccc(cc2Cl)[C@H]1O` [VANCOMYCIN] gave an MBC of 8 µg/mL (≈ 5.52 µM).
Consider `CCCCCCCCCCNCCN[C@@]1(C)C[C@H](O[C@H]2[C@H](Oc3c4cc5cc3Oc3ccc(cc3Cl)[C@@H](O)[C@@H](NC(=O)[C@@H](CC(C)C)NC)C(=O)N[C@@H](CC(N)=O)C(=O)N[C@H]5C(=O)N[C@H]3C(=O)N[C@H](C(=O)N[C@H](C(=O)O)c5cc(O)c(CNCP(=O)(O)O)c(O)c5-c5cc3ccc5O)[C@H](O)c3ccc(c(Cl)c3)O4)O[C@H](CO)[C@@H](O)[C@@H]2O)O[C@@H](C)[C@H]1O` [TELAVANCIN], for which the Activity with Staphylococcus aureus [2] amounted to 9%; in the experiment on Staphylococcus aureus [3] it was 35%; in the experiment on Staphylococcus aureus [4], 11%; in the experiment on Staphylococcus aureus [5], 11%; in the experiment on Staphylococcus aureus [6], 39%; in the experiment on Staphylococcus aureus [7] it was 11%. The MBC against Staphylococcus aureus [1] turned out to be 1 µg/mL (≈ 0.57 µM). Besides, in the experiment on Staphylococcus aureus [1], the MIC turned out to be 0.25 µg/mL (≈ 0.142 µM).
